From ChEMBL document CHEMBL1124837, “5-Hydroxytryptamine (5-HT3) receptor antagonists. 1. Indazole and indolizine-3-carboxylic acid derivatives” (J Med Chem, 1990) come the findings set out here.

The experiment concerns the target Serotonin 3 (5-HT3) receptor (Rattus norvegicus) (UniProt P35563+Q9JJ16). Put plainly: Inhibition of 5-HT evoked reflex bradycardia in rat. The class given is functional, organism-based. Summed up:
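Anesthetized rats (260–290 g; urethane 1.25 g/kg ip) with blood pressure and heart rate recorded. A submaximal 5-HT dose (6 μg/kg iv) was given repeatedly and heart-rate changes were quantified. Test agents were given iv before 5-HT. ID50 is the dose cutting the 5-HT-evoked response to 50% of control.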
`CN1C2CCCC1CC(NC(=O)c1[nH]nc3ccccc13)C2` (stereo not drawn) yielded an ID50 of 1.1 µg/kg.
To `Cc1cc(C(=O)NC2CC3CCC(C2)N3C)n2ccccc12` (stereo not drawn) belongs 1.6 µg/kg; to `CN1C2CCCC1CC(NC(=O)c1cn(C)c3ccccc13)C2` (stereo not drawn), 6.8 µg/kg; to `CN1C2CCC1CC(NC(=O)c1n[nH]c3ccccc13)C2` (stereo not drawn), 1.2 µg/kg.
Turning to `CN1C2CCC1CC(NC(=O)c1ccc3ccccn13)C2` (stereo not drawn), the ID50 was above 10 µg/kg.
To `CN1C2CCCC1CC(NC(=O)c1[nH]nc3ccc(F)cc13)C2` (stereo not drawn) belongs 1 µg/kg.
The value for `CCc1nc(C(=O)NC2CC3CCC(C2)N3C)c2ccccn12` (stereo not drawn) was 1 µg/kg.
On to `CN1[C@@H]2CC[C@H]1C[C@@H](OC(=O)c1c[nH]c3ccccc13)C2`, for which the ID50 stood at 1.4 µg/kg.
The value for `CN1C2CCC1CC(OC(=O)c1[nH]nc3ccccc13)C2` (stereo not drawn) was 5.3 µg/kg; that for `CN1C2CCC1CC(OC(=O)c1nn(C)c3ccccc13)C2` (stereo not drawn) was 1.4 µg/kg; that for `CN1C2CCCC1CC(NC(=O)c1[nH]nc3ccc(Cl)cc13)C2` (stereo not drawn) was 12.4 µg/kg.
To `CCn1nc(C(=O)NC2CC3CCCC(C2)N3C)c2ccccc21` (stereo not drawn) belongs 0.6 µg/kg.
For `Cc1nccn1CC1CCc2c(c3ccccc3n2C)C1=O` (stereo not drawn), the ID50 worked out at 3.6 µg/kg.
The value for `CN1C2CCCC1CC(NC(=O)c1c3ccccc3nn1C)C2` (stereo not drawn) was above 100 µg/kg; that for `CN1C2CCC1CC(NC(=O)c1cc(-c3ccccc3)c3ccccn13)C2` (stereo not drawn) was 4.7 µg/kg; that for `CCc1cc(C(=O)NC2CC3CCC(C2)N3C)n2ccccc12` (stereo not drawn) was 1 µg/kg.
The value for `CCc1nc(C(=O)NC2CC3CCCC(C2)N3C)c2ccccn12` (stereo not drawn) was 0.5 µg/kg; that for `CN1C2CCCC1CC(NC(=O)c1nn(C)c3ccccc13)C2` (stereo not drawn) was 2 µg/kg.
